Laboratory results: ChEMBL document CHEMBL6115033, “Discovery of a Pyrazolopyridinone-Based MYC Inhibitor That Selectively Engages Intracellular c-MYC and Disrupts MYC-MAX Heterodimerization” (J Med Chem, 2025)
Calls of active or inactive are those of the source. The rule behind the calls is not given here.

Tests used:
[1] = biological target: T1, c-Myc/c-Max (Homo sapiens) (UniProt P01106+P61244); experiment: Disruption of MYC-MAX interaction in human P493-6 cells assessed as reduction in myc level at 25 uM; type: cell-based
T1 sequence (P01106 whole entry): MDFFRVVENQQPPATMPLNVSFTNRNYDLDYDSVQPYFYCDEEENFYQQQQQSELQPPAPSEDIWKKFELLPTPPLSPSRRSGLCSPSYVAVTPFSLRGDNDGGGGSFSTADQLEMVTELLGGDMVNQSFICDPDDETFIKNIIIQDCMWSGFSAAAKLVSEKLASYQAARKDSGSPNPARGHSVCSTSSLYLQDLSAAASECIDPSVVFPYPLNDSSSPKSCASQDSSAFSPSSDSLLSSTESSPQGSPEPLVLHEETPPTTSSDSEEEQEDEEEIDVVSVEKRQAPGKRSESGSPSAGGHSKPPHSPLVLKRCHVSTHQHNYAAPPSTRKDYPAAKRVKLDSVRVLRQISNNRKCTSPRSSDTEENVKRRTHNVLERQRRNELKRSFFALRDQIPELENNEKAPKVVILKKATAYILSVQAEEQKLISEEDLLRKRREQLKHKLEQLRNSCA
T1 sequence (P61244 2-160 partner limits assumed): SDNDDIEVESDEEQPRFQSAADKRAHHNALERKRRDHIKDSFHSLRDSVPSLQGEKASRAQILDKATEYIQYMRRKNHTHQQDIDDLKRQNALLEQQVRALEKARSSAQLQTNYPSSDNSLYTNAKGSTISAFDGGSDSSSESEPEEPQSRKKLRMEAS

[2] = Induction of apoptosis in human P493-6 cells assessed as early apoptotic cells at 50 uM incubated for 24 hrs by Annexin V/PI staining based flow cytometry analysis (reference value: 2.52 %); type: functional
P493-6 [3] = experiment: Induction of apoptosis in human P493-6 cells assessed as effect on caspase-3 level at 50 uM incubated for 24 hrs
MDA-MB-468 [4] = experiment: Antitumor activity against human MDA-MB-468 cells xenografted in mouse assessed as upregulation of caspase-3 expression at 10 mg/kg, sc measured at 14 to 26 days by IHC analysis; settings: time 14-26 day
MDA-MB-468 [5] = experiment: Downregulation of CDK1 mRNA expression in human MDA-MB-468 cells at 25 uM incubated at 48 hrs by qRT-PCR analysis; type: functional, cell-based
Procedure, shortened: (§1)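 Cells (500,000/well) were cultured with or without 25 µM for the indicated time. Total RNA was extracted with TRIzol and reverse-transcribed. qPCR used SYBR green with target-gene primers, reported as ΔΔCT.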

MDA-MB-468 [6] = experiment: Antiproliferative activity against human MDA-MB-468 cells assessed as cell viability incubated for 96 hrs by MTT assay; type: functional, cell-based; settings: MDA-MB-468, 96 h
Procedure, shortened: (§2)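 Adherent cells (2000/well) attached overnight, then exposed to compounds at 0.14–100 µM for 96 h in DMEM with 10% FBS. MTT at 0.5 mg/mL for 4 h in the dark, formazan dissolved in DMSO, absorbance at 570 nm. Compounds were freshly prepared in DMSO, with DMSO below 1%.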

[7] = Antiproliferative activity against human P493-6 cells expressing MYC assessed as inhibition of cell proliferation incubated for 96 hrs by cell titer glo assay; type: functional, cell-based; settings: P493-6, 96 h
Procedure, shortened: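 P493-6 cells (3000/well, RPMI) were seeded overnight at 37 °C, then given compounds at final 0.14–100 µM for 96 h. MYC-off cells were pretreated with 0.1 µg/mL tetracycline for 72 h. Read-out was CellTiter-Glo luminescence after equilibration to room temperature. IC50 was determined in high-MYC and MYC-off cells.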

[8] = biological target: Myc proto-oncogene protein (Homo sapiens) (UniProt P01106); experiment: Binding affinity to MYC in human P493-6 cells assessed as induction of destabilization at 10 to 50 uM measured for 2 hr by CETSA analysis; type: cell-based; settings: DESTABILISER, dose 10-50 µM
Chain of Myc proto-oncogene protein (Homo sapiens) (P01106 whole entry): as the sequence (P01106 whole entry) above

[9] = biological target: T1, c-Myc/c-Max (Homo sapiens); experiment: Disruption of MYC-MAX interaction in human MDA-MB-468 cells assessed as reduction in myc level at 25 uM; type: cell-based
[10] = Induction of apoptosis in human P493-6 cells assessed as necrotic cells at 50 uM incubated for 24 hrs by Annexin V/PI staining based flow cytometry analysis (reference value: 0.11 %); type: functional
MDA-MB-468 [11] = experiment: Induction of apoptosis in human MDA-MB-468 cells assessed as effect on cleaved PARP level at 50 uM incubated for 24 hrs
MDA-MB-468 [12] = experiment: Downregulation of E2F2 mRNA expression in human MDA-MB-468 cells at 25 uM incubated for 12 hrs by qRT-PCR analysis; type: functional, cell-based; procedure, shortened: as §1
P493-6 [13] = experiment: Antiproliferative activity against human P493-6 cells expressing MYC assessed as inhibition of cell proliferation at 25 uM incubated for 96 hrs by cell titer glo assay; type: functional, cell-based
Procedure, shortened: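 P493-6 cells, either untreated (high MYC) or MYC-off after 0.1 µg/mL tetracycline for 72 h, were exposed to 25 µM for 96 h. Read-out was % survival by CellTiter-Glo luminescence. Mean ± SD, n = 6, unpaired t-test.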

MDA-MB-231 = experiment: Antiproliferative activity against human MDA-MB-231 cells assessed as cell viability incubated for 96 hrs by MTT assay; type: functional, cell-based; settings: MDA-MB-231, 96 h; procedure, shortened: as §2
P493-6 [14] = experiment: Downregulation of CDC25C mRNA expression in human P493-6 cells at 25 uM incubated for 12 hrs by qRT-PCR analysis; type: functional, cell-based; procedure, shortened: as §1
MDA-MB-468 [15] = experiment: Downregulation of E2F1 mRNA expression in human MDA-MB-468 cells at 25 uM incubated at 48 hrs by qRT-PCR analysis; type: functional, cell-based; procedure, shortened: as §1
MDA-MB-468 [16] = experiment: Downregulation of MYC level in human MDA-MB-468 cells incubated for 24 hrs by Western blot analysis; type: functional, cell-based; settings: dose <= 50.0 µM
Procedure, shortened: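 Cells (300,000/well) were plated 24 h, then exposed to graded concentrations or DMSO for 24 h. Laemmli lysates were run on 4–20% SDS-PAGE and immunoblotted for MYC. Levels were normalized to actin. Mean ± SD, n = 2, one-way ANOVA with Dunnett.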

MDA-MB-468 [17] = experiment: Downregulation of CDC25C mRNA expression in human MDA-MB-468 cells at 25 uM incubated for 12 hrs by qRT-PCR analysis; type: functional, cell-based; procedure, shortened: as §1
[18] = Induction of apoptosis in human P493-6 cells assessed as viable cells at 50 uM incubated for 24 hrs by Annexin V/PI staining based flow cytometry analysis (reference value: 90.8%); type: functional; settings: read-out: Activity
[19] = Selectivity index, ratio of IC50 for antiproliferative activity against tetracycline-treated human P493-6 cells expressing MYC assessed as inhibition of cell proliferation to IC50 for antiproliferative activity against human P493-6 cells expressing MYC assessed as inhibition of cell proliferation; type: functional
Procedure, shortened: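 MYC-off P493-6 cells obtained by 72 h pretreatment with 0.1 µg/mL tetracycline and compared with untreated MYC-high cells. Cells seeded at 3000 per 100 uL, held overnight at 37 °C, then treated at 0.14–100 uM final for 96 h. Viability read by CellTiter-Glo luminescence. IC50 values determined in both states and compared as a selectivity index.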

P493-6 [20] = experiment: Induction of apoptosis in human P493-6 cells assessed as effect on PARP level at 50 uM incubated for 24 hrs
MDA-MB-468 [21] = experiment: Induction of apoptosis in human MDA-MB-468 cells assessed as effect on caspase-3 level at 50 uM incubated for 24 hrs
[22] = Induction of apoptosis in human P493-6 cells assessed as early apoptotic cells at 25 uM incubated for 24 hrs by Annexin V/PI staining based flow cytometry analysis (reference value: 2.52 %); type: functional
P493-6 [23] = experiment: Downregulation of E2F1 mRNA expression in human P493-6 cells at 25 uM incubated for 12 hrs by qRT-PCR analysis; type: functional, cell-based; procedure, shortened: as §1
MDA-MB-468 [24] = experiment: Downregulation of CDK2 mRNA expression in human MDA-MB-468 cells at 25 uM incubated for 12 hrs by qRT-PCR analysis; type: functional, cell-based; procedure, shortened: as §1
P493-6 [25] = experiment: Downregulation of CDC25A mRNA expression in human P493-6 cells at 25 uM incubated for 12 hrs by qRT-PCR analysis; type: functional, cell-based; procedure, shortened: as §1

Activity [1]: Active | IC50 (MDA-MB-468 [6]): 13.5 µM | Activity [8]: Active | Activity [9]: Active | IC50 (MDA-MB-231): 10.6 µM
SMILES: N#Cc1cc2c(-c3ccc(Cl)cc3)nn(-c3ccccc3)c2[nH]c1=O
Activity [2]: 5.11% | Activity (P493-6 [3]): Active | Activity (MDA-MB-468 [4]): Active | Activity (MDA-MB-468 [5]): Active | IC50 [7]: 15.2 µM | Activity [10]: 0.11% | Activity (MDA-MB-468 [11]): Active | Activity (MDA-MB-468 [12]): Active | Activity (P493-6 [13]): Active | Activity (P493-6 [14]): Active | Activity (MDA-MB-468 [15]): Active | Activity (MDA-MB-468 [16]): Dose-dependent-effect | Activity (MDA-MB-468 [17]): Active | viability at 50 µM [18]: 77.2% | Ratio IC50 [19]: 3.9 | Activity (P493-6 [20]): Active | Activity (MDA-MB-468 [21]): Active | Activity [22]: 3.1% | Activity (P493-6 [23]): Active | Activity (MDA-MB-468 [24]): Active | Activity (P493-6 [25]): Active
